In ChEMBL document CHEMBL3853327 (J Med Chem, 2016):

Tested on: Human immunodeficiency virus 1
Assay: Antiviral activity against HIV1 3B harboring reverse transcriptase L100I mutant infected in human MT4 cells assessed as protection against virus induced cytotoxicity after 5 days by MTT assay
Format: functional, cell-based
Settings: Human immunodeficiency virus 1, 3B, MT4, 120 h
Outline: (§1)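 MTT cytopathicity assay in MT-4 cells (6 × 10^5 cells/mL). Compounds serially diluted 5-fold in triplicate wells, run in parallel on infected and mock-infected cells. Virus added at 100−300 CCID50 per well. Viability read spectrophotometrically at 540 and 690 nm after 5 days, using the median OD of three wells. EC50 is the concentration giving 50% protection from viral cytopathogenicity.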

SMILES | EC50
Cc1cc(C#N)cc(C)c1Oc1nc(NC2CCN(Cc3ccc(NS(C)(=O)=O)cc3)CC2)nc2ccsc12 | 13.6 nM

Tested on: Human immunodeficiency virus 1
Assay: Antiviral activity against HIV1 3B harboring reverse transcriptase K103N mutant infected in human MT4 cells assessed as protection against virus induced cytotoxicity after 5 days by MTT assay
Format: functional, cell-based
Settings: Human immunodeficiency virus 1, 3B, MT4, 120 h
Outline: as §1

SMILES | EC50
Cc1cc(C#N)cc(C)c1Oc1nc(NC2CCN(Cc3ccc(NS(C)(=O)=O)cc3)CC2)nc2ccsc12 | 1.9 nM

Tested on: not listed separately
Assay: Selectivity index, ratio of CC50 for human mock-infected MT4 cells to EC50 for HIV1 3B harboring reverse transcriptase L100I mutant infected in human MT4 cells
Format: toxicity, cell-based
Settings: MT4 cells (mock-infected for CC50, HIV-1 infected for EC50)
Outline: (§2)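 Selectivity index is CC50/EC50. CC50 is the concentration that reduces OD540 of mock-infected MT-4 cells by 50% in the 5-day MTT assay. EC50 is the 50% protection from virus-induced cytopathicity, measured in parallel on infected wells.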

SMILES | selectivity ratio
Cc1cc(C#N)cc(C)c1Oc1nc(NC2CCN(Cc3ccc(NS(C)(=O)=O)cc3)CC2)nc2ccsc12 | 5020

Tested on: not listed separately
Assay: Selectivity index, ratio of CC50 for human mock-infected MT4 cells to EC50 for wild type HIV1 3B harboring reverse transcriptase infected in human MT4 cells
Format: toxicity, cell-based
Settings: MT4 cells (mock-infected for CC50, HIV-1 infected for EC50)
Outline: as §2

SMILES | selectivity ratio
Cc1cc(C#N)cc(C)c1Oc1nc(NC2CCN(Cc3ccc(NS(C)(=O)=O)cc3)CC2)nc2ccsc12 | 44200

Tested on: not listed separately
Assay: Cytotoxicity against human mock-infected MT4 cells assessed as reduction in cell viability after 5 days by MTT assay
Format: toxicity, cell-based
Settings: not given
Outline: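 Mock-infected MT-4 cells (6 × 10^5 cells/mL at seeding) with serial 5-fold compound dilutions in triplicate wells. Viability read by MTT after 5 days, absorbance at 540 and 690 nm, median OD of three wells. CC50 is the concentration reducing OD540 of mock-infected cells by 50%.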

SMILES | CC50 at 120 h
Cc1cc(C#N)cc(C)c1Oc1nc(NC2CCN(Cc3ccc(NS(C)(=O)=O)cc3)CC2)nc2ccsc12 | 68300 nM

Tested on: Human immunodeficiency virus 1
Assay: Potency index, ratio of ETV EC50 to compound EC50 for HIV1 3B harboring reverse transcriptase YI88L mutant infected in human MT4 cells
Format: functional
Settings: not given

SMILES | Ratio EC50
Cc1cc(C#N)cc(C)c1Oc1nc(NC2CCN(Cc3ccc(NS(C)(=O)=O)cc3)CC2)nc2ccsc12 | 2

Tested on: not listed separately
Assay: Selectivity index, ratio of CC50 for human mock-infected MT4 cells to EC50 for HIV1 3B harboring reverse transcriptase F227L/V106A double mutant infected in human MT4 cells
Format: toxicity, cell-based
Settings: MT4 cells (mock-infected for CC50, HIV-1 infected for EC50)
Outline: as §2

SMILES | selectivity ratio
Cc1cc(C#N)cc(C)c1Oc1nc(NC2CCN(Cc3ccc(NS(C)(=O)=O)cc3)CC2)nc2ccsc12 | 2120

Tested on: Human immunodeficiency virus 1
Assay: Potency index, ratio of ETV EC50 to compound EC50 for HIV1 3B harboring reverse transcriptase E138K mutant infected in human MT4 cells
Format: functional
Settings: not given

SMILES | Ratio EC50
Cc1cc(C#N)cc(C)c1Oc1nc(NC2CCN(Cc3ccc(NS(C)(=O)=O)cc3)CC2)nc2ccsc12 | 2

Tested on: Human immunodeficiency virus 1
Assay: Antiviral activity against HIV1 3B harboring reverse transcriptase Y181C mutant infected in human MT4 cells assessed as protection against virus induced cytotoxicity after 5 days by MTT assay
Format: functional, cell-based
Settings: Human immunodeficiency virus 1, 3B, MT4, 120 h
Outline: as §1, with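 “wells.” for “wells. EC50 is the concentration giving 50% protection from viral cytopathogenicity.”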

SMILES | EC50
Cc1cc(C#N)cc(C)c1Oc1nc(NC2CCN(Cc3ccc(NS(C)(=O)=O)cc3)CC2)nc2ccsc12 | 6.9 nM

Tested on: Human immunodeficiency virus 1
Assay: Antiviral activity against HIV1 3B harboring reverse transcriptase Y188L mutant infected in human MT4 cells assessed as protection against virus induced cytotoxicity after 5 days by MTT assay
Format: functional, cell-based
Settings: Human immunodeficiency virus 1, 3B, MT4, 120 h
Outline: as §1

SMILES | EC50
Cc1cc(C#N)cc(C)c1Oc1nc(NC2CCN(Cc3ccc(NS(C)(=O)=O)cc3)CC2)nc2ccsc12 | 8.2 nM

Tested on: not listed separately
Assay: Selectivity index, ratio of CC50 for human mock-infected MT4 cells to EC50 for HIV1 3B harboring reverse transcriptase Y181C mutant infected in human MT4 cells
Format: toxicity, cell-based
Settings: MT4 cells (mock-infected for CC50, HIV-1 infected for EC50)
Outline: as §2

SMILES | selectivity ratio
Cc1cc(C#N)cc(C)c1Oc1nc(NC2CCN(Cc3ccc(NS(C)(=O)=O)cc3)CC2)nc2ccsc12 | 9890

Tested on: Human immunodeficiency virus 1
Assay: Antiviral activity against wild type HIV1 3B harboring reverse transcriptase infected in human MT4 cells assessed as protection against virus induced cytotoxicity after 5 days by MTT assay
Format: functional, cell-based
Settings: Human immunodeficiency virus 1, 3B, MT4, 120 h
Outline: as §1, with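 “wells.” for “wells. EC50 is the concentration giving 50% protection from viral cytopathogenicity.”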

SMILES | EC50
Cc1cc(C#N)cc(C)c1Oc1nc(NC2CCN(Cc3ccc(NS(C)(=O)=O)cc3)CC2)nc2ccsc12 | 1.5 nM

Tested on: Human immunodeficiency virus 1
Assay: Antiviral activity against HIV1 3B harboring reverse transcriptase F227L/V106A double mutant infected in human MT4 cells assessed as protection against virus induced cytotoxicity after 5 days by MTT assay
Format: functional, cell-based
Settings: Human immunodeficiency virus 1, 3B, MT4, 120 h
Outline: as §1

SMILES | EC50
Cc1cc(C#N)cc(C)c1Oc1nc(NC2CCN(Cc3ccc(NS(C)(=O)=O)cc3)CC2)nc2ccsc12 | 32.2 nM

Tested on: Human immunodeficiency virus 1
Assay: Antiviral activity against HIV1 3B harboring reverse transcriptase E138K mutant infected in human MT4 cells assessed as protection against virus induced cytotoxicity after 5 days by MTT assay
Format: functional, cell-based
Settings: Human immunodeficiency virus 1, 3B, MT4, 120 h
Outline: as §1

SMILES | EC50
Cc1cc(C#N)cc(C)c1Oc1nc(NC2CCN(Cc3ccc(NS(C)(=O)=O)cc3)CC2)nc2ccsc12 | 6.9 nM

Tested on: not listed separately
Assay: Selectivity index, ratio of CC50 for human mock-infected MT4 cells to EC50 for HIV1 3B harboring reverse transcriptase K103N mutant infected in human MT4 cells
Format: toxicity, cell-based
Settings: MT4 cells (mock-infected for CC50, HIV-1 infected for EC50)
Outline: as §2

SMILES | selectivity ratio
Cc1cc(C#N)cc(C)c1Oc1nc(NC2CCN(Cc3ccc(NS(C)(=O)=O)cc3)CC2)nc2ccsc12 | 35700

Tested on: Human immunodeficiency virus 1
Assay: Potency index, ratio of ETV EC50 to compound EC50 for HIV1 3B harboring reverse transcriptase Y181C mutant infected in human MT4 cells
Format: functional
Settings: not given

SMILES | Ratio EC50
Cc1cc(C#N)cc(C)c1Oc1nc(NC2CCN(Cc3ccc(NS(C)(=O)=O)cc3)CC2)nc2ccsc12 | 2

Tested on: not listed separately
Assay: Selectivity index, ratio of CC50 for human mock-infected MT4 cells to EC50 for HIV1 3B harboring reverse transcriptase E138K mutant infected in human MT4 cells
Format: toxicity, cell-based
Settings: MT4 cells (mock-infected for CC50, HIV-1 infected for EC50)
Outline: as §2

SMILES | selectivity ratio
Cc1cc(C#N)cc(C)c1Oc1nc(NC2CCN(Cc3ccc(NS(C)(=O)=O)cc3)CC2)nc2ccsc12 | 9900

Tested on: not listed separately
Assay: Antiviral activity against HIV2 ROD harboring reverse transcriptase infected in human MT4 cells assessed as protection against virus induced cytotoxicity after 5 days by MTT assay
Format: functional, cell-based, Human immunodeficiency virus type 2 (ISOLATE ROD)
Settings: Human immunodeficiency virus 2, MT4, 120 h
Outline: as §1

SMILES | EC50
Cc1cc(C#N)cc(C)c1Oc1nc(NC2CCN(Cc3ccc(NS(C)(=O)=O)cc3)CC2)nc2ccsc12 | > 68300 nM

Tested on: not listed separately
Assay: Selectivity index, ratio of CC50 for human mock-infected MT4 cells to EC50 for HIV1 RES056 harboring reverse transcriptase K103N/Y181C double mutant infected in human MT4 cells
Format: toxicity, cell-based
Settings: MT4 cells (mock-infected for CC50, HIV-1 infected for EC50)
Outline: as §2

SMILES | selectivity ratio
Cc1cc(C#N)cc(C)c1Oc1nc(NC2CCN(Cc3ccc(NS(C)(=O)=O)cc3)CC2)nc2ccsc12 | 261

Tested on: not listed separately
Assay: Selectivity index, ratio of CC50 for human mock-infected MT4 cells to EC50 for HIV1 3B harboring reverse transcriptase Y188L mutant infected in human MT4 cells
Format: toxicity, cell-based
Settings: MT4 cells (mock-infected for CC50, HIV-1 infected for EC50)
Outline: as §2

SMILES | selectivity ratio
Cc1cc(C#N)cc(C)c1Oc1nc(NC2CCN(Cc3ccc(NS(C)(=O)=O)cc3)CC2)nc2ccsc12 | 8870
